# Assay results reported in ChEMBL document CHEMBL4706590, “Design and characterization of cereblon-mediated androgen receptor proteolysis-targeting chimeras” (Eur J Med Chem, 2020).
# Test system: VCaP
# Test: Antiproliferative activity against human VCaP cells assessed as reduction in cell viability after 6 days by CellTiter-Glo assay
# Format: functional
# Conditions: 144 h, time 6 day
# Outline: (§1)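 LNCaP seeded at 1.5 × 10³ and VCaP at 4 × 10³ cells per well in 96-well plates. Cells grown in IMDM with 10% FBS and antibiotic-antimycotic at 37 °C, 5% CO2, with DMSO as vehicle. IC50 from nonlinear regression of log(inhibitor) versus response.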
row,Compound,CC50 [nM]
1,CC1(C)[C@H](NC(=O)c2ccc(N3CCN(CCOC4CCN(c5ccc6nnn(C7CCC(=O)NC7=O)c(=O)c6c5)CC4)CC3)cc2)C(C)(C)[C@H]1Oc1ccc(C#N)c(Cl)c1 (stereo partly specified),22
2,CC1(C)[C@H](NC(=O)c2ccc(N3CCN(CC4CCN(C(=O)CNc5ccc6nnn(C7CCC(=O)NC7=O)c(=O)c6c5)CC4)CC3)cc2)C(C)(C)[C@H]1Oc1ccc(C#N)c(Cl)c1 (stereo partly specified),3820
3,CC1(C)[C@H](NC(=O)c2ccc(N3CCN(CCC4CCN(c5ccc6nnn(C7CCC(=O)NC7=O)c(=O)c6c5)CC4)CC3)cc2)C(C)(C)[C@H]1Oc1ccc(C#N)c(Cl)c1 (stereo partly specified),120

# Test system: not listed separately
# Test: Half life in ICR mouse at 30 mg/kg, po by LC-MS/MS analysis
# Format: ADME, organism-based
# Conditions: ICR, in vivo
# Outline: (§2)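 Male ICR mice, 7 weeks old. Single dose of 5 mg/kg IV or IP in 5% DMSO, 52% PEG400, 3% Tween 80 in water, or 30 mg/kg PO in 20% PEG400 and 3% Tween 80 in water. Retro-orbital blood sampled over time. Plasma protein-precipitated with acetonitrile (1:10) and analysed by LC-MS/MS. Parameters from noncompartmental analysis of mean data, n = 3.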
row,Compound,half-life [h]
1,CC1(C)[C@H](NC(=O)c2ccc(N3CCN(CCOC4CCN(c5ccc6nnn(C7CCC(=O)NC7=O)c(=O)c6c5)CC4)CC3)cc2)C(C)(C)[C@H]1Oc1ccc(C#N)c(Cl)c1 (stereo partly specified),5.58

# Test system: not listed separately
# Test: AUCt in ICR mouse at 5 mg/kg, ip by LC-MS/MS analysis
# Format: ADME, organism-based
# Parameters: dose 5 mg/kg
# Conditions: in vivo
# Outline: as §2
row,Compound,AUCt [ng·h/mL]
1,CC1(C)[C@H](NC(=O)c2ccc(N3CCN(CCOC4CCN(c5ccc6nnn(C7CCC(=O)NC7=O)c(=O)c6c5)CC4)CC3)cc2)C(C)(C)[C@H]1Oc1ccc(C#N)c(Cl)c1 (stereo partly specified),10700

# Molecular target: T1, Protein cereblon/Androgen receptor (Homo sapiens, UniProt P10275+Q96SW2)
# T1 sequence (P10275 whole entry, looked up): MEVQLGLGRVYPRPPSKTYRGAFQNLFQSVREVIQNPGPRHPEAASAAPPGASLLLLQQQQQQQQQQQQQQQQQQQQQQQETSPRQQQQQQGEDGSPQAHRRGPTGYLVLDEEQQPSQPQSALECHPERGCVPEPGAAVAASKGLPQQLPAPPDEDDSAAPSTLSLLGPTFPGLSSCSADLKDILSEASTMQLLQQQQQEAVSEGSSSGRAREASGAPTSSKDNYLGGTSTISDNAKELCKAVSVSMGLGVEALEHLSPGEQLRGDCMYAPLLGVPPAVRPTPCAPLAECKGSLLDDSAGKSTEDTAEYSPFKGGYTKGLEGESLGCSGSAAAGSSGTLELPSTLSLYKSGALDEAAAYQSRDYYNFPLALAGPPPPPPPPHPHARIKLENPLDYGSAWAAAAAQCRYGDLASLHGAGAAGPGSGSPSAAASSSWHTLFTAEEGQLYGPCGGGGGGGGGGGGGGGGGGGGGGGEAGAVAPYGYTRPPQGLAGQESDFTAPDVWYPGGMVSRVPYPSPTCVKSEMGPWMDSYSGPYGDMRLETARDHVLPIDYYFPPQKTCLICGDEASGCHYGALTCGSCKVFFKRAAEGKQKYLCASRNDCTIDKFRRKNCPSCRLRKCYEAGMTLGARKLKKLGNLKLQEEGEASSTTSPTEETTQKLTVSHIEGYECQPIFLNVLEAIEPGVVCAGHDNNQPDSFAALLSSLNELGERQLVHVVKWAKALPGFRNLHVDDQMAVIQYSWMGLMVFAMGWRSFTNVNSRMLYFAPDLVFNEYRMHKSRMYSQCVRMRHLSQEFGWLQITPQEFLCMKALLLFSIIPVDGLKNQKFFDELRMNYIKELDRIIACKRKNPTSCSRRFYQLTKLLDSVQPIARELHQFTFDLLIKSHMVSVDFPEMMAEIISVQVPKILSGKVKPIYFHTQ
# T1 sequence (Q96SW2 whole entry, looked up): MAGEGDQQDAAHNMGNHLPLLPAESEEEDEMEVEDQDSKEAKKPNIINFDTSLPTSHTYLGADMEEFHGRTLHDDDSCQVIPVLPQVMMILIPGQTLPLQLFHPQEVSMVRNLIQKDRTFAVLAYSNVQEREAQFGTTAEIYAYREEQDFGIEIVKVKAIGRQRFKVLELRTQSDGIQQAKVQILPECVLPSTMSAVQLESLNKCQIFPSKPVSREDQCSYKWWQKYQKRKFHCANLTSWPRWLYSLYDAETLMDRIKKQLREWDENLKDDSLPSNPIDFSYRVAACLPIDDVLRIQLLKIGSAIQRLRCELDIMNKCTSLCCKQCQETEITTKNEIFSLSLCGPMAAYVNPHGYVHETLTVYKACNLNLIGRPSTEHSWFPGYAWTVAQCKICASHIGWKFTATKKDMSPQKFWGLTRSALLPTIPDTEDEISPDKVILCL
# Test: Protac activity at CRBN/AR in human LNCaP cells assessed as AR degradation at 10 uM by Western blotting analysis relative to control
# Format: cell-based
# Conditions: not given
# Outline: (§3)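 LNCaP (IMDM) or 22RV1 (RPMI 1640) cells with 10% FBS at 37 °C, 5% CO2, treated with DMSO vehicle as control. Cells lysed in RIPA buffer (50 mM Tris-HCl pH 7.5, 150 mM NaCl, 1% Triton X-100, 0.1% SDS, 0.5% deoxycholate, protease inhibitors). Protein quantified by Bradford assay. Immunoblotted for AR with tubulin as loading control, HRP chemiluminescence detection.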
row,Compound,Activity [%]
1,CC1(C)[C@H](NC(=O)c2ccc(N3CCN(CCOC4CCN(c5ccc6nnn(C7CCC(=O)NC7=O)c(=O)c6c5)CC4)CC3)cc2)C(C)(C)[C@H]1Oc1ccc(C#N)c(Cl)c1 (stereo partly specified),87
2,CC1(C)[C@H](NC(=O)c2ccc(N3CCN(CC4CCN(C(=O)CNc5ccc6nnn(C7CCC(=O)NC7=O)c(=O)c6c5)CC4)CC3)cc2)C(C)(C)[C@H]1Oc1ccc(C#N)c(Cl)c1 (stereo partly specified),35

# Test system: not listed separately
# Test: Half life in ICR mouse at 5 mg/kg, ip by LC-MS/MS analysis
# Format: ADME, organism-based
# Conditions: in vivo
# Outline: as §2
row,Compound,t1/2 [h]
1,CC1(C)[C@H](NC(=O)c2ccc(N3CCN(CCOC4CCN(c5ccc6nnn(C7CCC(=O)NC7=O)c(=O)c6c5)CC4)CC3)cc2)C(C)(C)[C@H]1Oc1ccc(C#N)c(Cl)c1 (stereo partly specified),4.51

# Test system: LNCaP
# Test: Antiproliferative activity against human LNCaP cells assessed as reduction in cell viability after 6 days by CellTiter-Glo assay
# Format: functional
# Conditions: 144 h, time 6 day
# Outline: as §1
row,Compound,CC50 [nM]
1,CC1(C)[C@H](NC(=O)c2ccc(N3CCN(CCOC4CCN(c5ccc6nnn(C7CCC(=O)NC7=O)c(=O)c6c5)CC4)CC3)cc2)C(C)(C)[C@H]1Oc1ccc(C#N)c(Cl)c1 (stereo partly specified),523
2,CC1(C)[C@H](NC(=O)c2ccc(N3CCN(CC4CCN(C(=O)CNc5ccc6nnn(C7CCC(=O)NC7=O)c(=O)c6c5)CC4)CC3)cc2)C(C)(C)[C@H]1Oc1ccc(C#N)c(Cl)c1 (stereo partly specified),117
3,CC1(C)[C@H](NC(=O)c2ccc(N3CCN(CCC4CCN(c5ccc6nnn(C7CCC(=O)NC7=O)c(=O)c6c5)CC4)CC3)cc2)C(C)(C)[C@H]1Oc1ccc(C#N)c(Cl)c1 (stereo partly specified),449

# Test system: not listed separately
# Test: Tmax in ICR mouse at 30 mg/kg, po by LC-MS/MS analysis
# Format: ADME, organism-based
# Conditions: ICR, in vivo, read-out: Tmax
# Outline: as §2
row,Compound,Tmax [h]
1,CC1(C)[C@H](NC(=O)c2ccc(N3CCN(CCOC4CCN(c5ccc6nnn(C7CCC(=O)NC7=O)c(=O)c6c5)CC4)CC3)cc2)C(C)(C)[C@H]1Oc1ccc(C#N)c(Cl)c1 (stereo partly specified),2

# Test system: not listed separately
# Test: Metabolic stability in mouse liver microsomes assessed as compound remaining at 1 uM after 30 mins in presence of NADPH-regenerating system
# Format: ADME, Microsome
# Conditions: read-out: Stabilty
# Outline: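 Mouse liver microsomes at 0.5 mg protein/mL in 100 mM PBS, pH 7.4. Reaction started with NADPH-regenerating solution (1.3 mM NADP+, 3.3 mM glucose-6-phosphate, 0.4 U/mL G6PDH, 3.3 mM MgCl2). Incubated 30 min at 37 °C, stopped with ice-cold acetonitrile, centrifuged. Percent remaining reported as mean ± SD, n = 3.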
row,Compound,"remaining at 0.5 h, 1 µM [%]"
1,CC1(C)[C@H](NC(=O)c2ccc(N3CCN(CCOC4CCN(c5ccc6nnn(C7CCC(=O)NC7=O)c(=O)c6c5)CC4)CC3)cc2)C(C)(C)[C@H]1Oc1ccc(C#N)c(Cl)c1 (stereo partly specified),86.8
2,CC1(C)[C@H](NC(=O)c2ccc(N3CCN(CCC4CCN(c5ccc6nnn(C7CCC(=O)NC7=O)c(=O)c6c5)CC4)CC3)cc2)C(C)(C)[C@H]1Oc1ccc(C#N)c(Cl)c1 (stereo partly specified),86.7

# Molecular target: T1, Protein cereblon/Androgen receptor
# Test: Protac activity at CRBN/AR in human LNCaP cells assessed as AR degradation at 1 uM by Western blotting analysis relative to control
# Format: cell-based
# Conditions: not given
# Outline: as §3
row,Compound,Activity [%]
1,CC1(C)[C@H](NC(=O)c2ccc(N3CCN(CCOC4CCN(c5ccc6nnn(C7CCC(=O)NC7=O)c(=O)c6c5)CC4)CC3)cc2)C(C)(C)[C@H]1Oc1ccc(C#N)c(Cl)c1 (stereo partly specified),89
2,CC1(C)[C@H](NC(=O)c2ccc(N3CCN(CC4CCN(C(=O)CNc5ccc6nnn(C7CCC(=O)NC7=O)c(=O)c6c5)CC4)CC3)cc2)C(C)(C)[C@H]1Oc1ccc(C#N)c(Cl)c1 (stereo partly specified),89
3,CC1(C)[C@H](NC(=O)c2ccc(N3CCN(CCC4CCN(c5ccc6nnn(C7CCC(=O)NC7=O)c(=O)c6c5)CC4)CC3)cc2)C(C)(C)[C@H]1Oc1ccc(C#N)c(Cl)c1 (stereo partly specified),94

# Molecular target: T1, Protein cereblon/Androgen receptor
# Test: Protac activity at CRBN/AR in human LNCaP cells assessed as AR degradation at 0.1 uM by western blotting analysis relative to control
# Format: cell-based
# Conditions: not given
# Outline: as §3
row,Compound,Activity [%]
1,CC1(C)[C@H](NC(=O)c2ccc(N3CCN(CCOC4CCN(c5ccc6nnn(C7CCC(=O)NC7=O)c(=O)c6c5)CC4)CC3)cc2)C(C)(C)[C@H]1Oc1ccc(C#N)c(Cl)c1 (stereo partly specified),86
2,CC1(C)[C@H](NC(=O)c2ccc(N3CCN(CC4CCN(C(=O)CNc5ccc6nnn(C7CCC(=O)NC7=O)c(=O)c6c5)CC4)CC3)cc2)C(C)(C)[C@H]1Oc1ccc(C#N)c(Cl)c1 (stereo partly specified),70
3,CC1(C)[C@H](NC(=O)c2ccc(N3CCN(CCC4CCN(c5ccc6nnn(C7CCC(=O)NC7=O)c(=O)c6c5)CC4)CC3)cc2)C(C)(C)[C@H]1Oc1ccc(C#N)c(Cl)c1 (stereo partly specified),51

# Test system: not listed separately
# Test: Half life in ICR mouse at 5 mg/kg, iv by LC-MS/MS analysis
# Format: ADME, organism-based
# Conditions: in vivo
# Outline: as §2
row,Compound,half-life [h]
1,CC1(C)[C@H](NC(=O)c2ccc(N3CCN(CCOC4CCN(c5ccc6nnn(C7CCC(=O)NC7=O)c(=O)c6c5)CC4)CC3)cc2)C(C)(C)[C@H]1Oc1ccc(C#N)c(Cl)c1 (stereo partly specified),4.68

# Test system: not listed separately
# Test: Cmax in ICR mouse at 30 mg/kg, po by LC-MS/MS analysis
# Format: ADME, organism-based
# Parameters: route oral, dose 30 mg/kg
# Conditions: ICR, in vivo, read-out: Cmax
# Outline: as §2
row,Compound,Cmax [ng/mL]
1,CC1(C)[C@H](NC(=O)c2ccc(N3CCN(CCOC4CCN(c5ccc6nnn(C7CCC(=O)NC7=O)c(=O)c6c5)CC4)CC3)cc2)C(C)(C)[C@H]1Oc1ccc(C#N)c(Cl)c1 (stereo partly specified),280

# Test system: not listed separately
# Test: AUCt in ICR mouse at 5 mg/kg, iv by LC-MS/MS analysis
# Format: ADME, organism-based
# Parameters: dose 5 mg/kg
# Conditions: in vivo
# Outline: as §2
row,Compound,AUC(0-t) [ng·h/mL]
1,CC1(C)[C@H](NC(=O)c2ccc(N3CCN(CCOC4CCN(c5ccc6nnn(C7CCC(=O)NC7=O)c(=O)c6c5)CC4)CC3)cc2)C(C)(C)[C@H]1Oc1ccc(C#N)c(Cl)c1 (stereo partly specified),14300

# Test system: not listed separately
# Test: Cmax in ICR mouse at 5 mg/kg, ip by LC-MS/MS analysis
# Format: ADME, organism-based
# Parameters: route intraperitoneal, dose 5 mg/kg
# Conditions: in vivo
# Outline: as §2
row,Compound,Cmax [ng/mL]
1,CC1(C)[C@H](NC(=O)c2ccc(N3CCN(CCOC4CCN(c5ccc6nnn(C7CCC(=O)NC7=O)c(=O)c6c5)CC4)CC3)cc2)C(C)(C)[C@H]1Oc1ccc(C#N)c(Cl)c1 (stereo partly specified),1780

# Test system: not listed separately
# Test: AUCt in ICR mouse at 30 mg/kg, po by LC-MS/MS analysis
# Format: ADME, organism-based
# Parameters: dose 30 mg/kg
# Conditions: ICR, in vivo
# Outline: as §2
row,Compound,AUC(0-t) [ng·h/mL]
1,CC1(C)[C@H](NC(=O)c2ccc(N3CCN(CCOC4CCN(c5ccc6nnn(C7CCC(=O)NC7=O)c(=O)c6c5)CC4)CC3)cc2)C(C)(C)[C@H]1Oc1ccc(C#N)c(Cl)c1 (stereo partly specified),2840

# Test system: not listed separately
# Test: Tmax in ICR mouse at 5 mg/kg, ip by LC-MS/MS analysis
# Format: ADME, organism-based
# Conditions: in vivo
# Outline: as §2
row,Compound,Tmax [h]
1,CC1(C)[C@H](NC(=O)c2ccc(N3CCN(CCOC4CCN(c5ccc6nnn(C7CCC(=O)NC7=O)c(=O)c6c5)CC4)CC3)cc2)C(C)(C)[C@H]1Oc1ccc(C#N)c(Cl)c1 (stereo partly specified),2
